Conditions in all cases: stereoisomer not certain
One test has as its system T1, O13C8 A19D.
T1 sequence (whole entry): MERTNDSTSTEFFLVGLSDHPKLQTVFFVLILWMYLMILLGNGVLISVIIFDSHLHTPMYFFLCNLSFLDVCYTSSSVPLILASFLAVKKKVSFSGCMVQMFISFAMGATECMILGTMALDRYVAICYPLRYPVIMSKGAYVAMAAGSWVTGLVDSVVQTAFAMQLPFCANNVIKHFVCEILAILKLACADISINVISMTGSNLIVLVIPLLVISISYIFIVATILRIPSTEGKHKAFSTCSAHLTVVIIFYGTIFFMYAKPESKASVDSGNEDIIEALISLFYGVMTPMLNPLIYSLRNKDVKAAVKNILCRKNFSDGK
The essentials: (§1)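 Each receptor–molecule pair is labelled responsive or non-responsive (inactive) according to whether the original authors judged the measured signal statistically different from baseline. The data were taken from the main text and supplementary material of published papers and checked for typos and inconsistencies. Assay methods differed by source, with transient luciferase assays in mammalian cell lines being common.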

A further test has as its system T2, O13C9 H17L V19G L23H.
T2 sequence (whole entry): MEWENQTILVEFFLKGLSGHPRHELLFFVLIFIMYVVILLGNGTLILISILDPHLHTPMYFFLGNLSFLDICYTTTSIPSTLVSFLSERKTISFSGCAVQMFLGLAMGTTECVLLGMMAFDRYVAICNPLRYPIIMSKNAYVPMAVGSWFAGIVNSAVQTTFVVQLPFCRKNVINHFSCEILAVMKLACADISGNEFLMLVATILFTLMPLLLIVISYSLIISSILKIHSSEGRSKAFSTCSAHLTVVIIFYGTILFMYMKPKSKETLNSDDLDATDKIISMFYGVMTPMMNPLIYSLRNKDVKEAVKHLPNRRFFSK
A digest of the protocol:
as §1

A further test relates to T3, O13C9 Q6H.
T3 sequence (whole entry): T2 sequence (whole entry) with Q6H, L17H, G19V, H23L
The essentials:
as §1

The next test deals with T4, O13F1 F18S.
T4 sequence (whole entry): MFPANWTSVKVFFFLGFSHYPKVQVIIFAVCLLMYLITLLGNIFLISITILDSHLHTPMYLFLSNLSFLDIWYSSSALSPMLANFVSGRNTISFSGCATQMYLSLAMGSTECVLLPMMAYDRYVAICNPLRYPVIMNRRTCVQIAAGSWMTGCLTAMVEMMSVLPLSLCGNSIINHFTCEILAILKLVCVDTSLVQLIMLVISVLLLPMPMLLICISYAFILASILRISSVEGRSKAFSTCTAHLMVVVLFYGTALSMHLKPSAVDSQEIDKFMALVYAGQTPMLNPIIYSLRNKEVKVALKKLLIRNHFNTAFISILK
The essentials: as §1

The test system of the next test is T5, O13G1 K46I M146L.
T5 sequence (whole entry): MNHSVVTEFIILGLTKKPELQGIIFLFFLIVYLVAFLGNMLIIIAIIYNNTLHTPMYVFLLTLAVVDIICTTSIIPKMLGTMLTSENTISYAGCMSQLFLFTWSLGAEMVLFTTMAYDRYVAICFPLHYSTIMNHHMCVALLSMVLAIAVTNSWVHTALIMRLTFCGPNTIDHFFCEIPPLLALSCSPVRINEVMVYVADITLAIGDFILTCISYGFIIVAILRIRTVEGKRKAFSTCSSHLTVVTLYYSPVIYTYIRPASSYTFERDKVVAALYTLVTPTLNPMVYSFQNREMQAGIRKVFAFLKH
The essentials:
as §1

Another test relates to T6, O13G1.
T6 sequence (whole entry): T5 sequence (whole entry) with I46K, I132V, L146M
A digest of the protocol:
as §1

The test system of a further test is T7, O13H1 Y266S.
T7 sequence (whole entry): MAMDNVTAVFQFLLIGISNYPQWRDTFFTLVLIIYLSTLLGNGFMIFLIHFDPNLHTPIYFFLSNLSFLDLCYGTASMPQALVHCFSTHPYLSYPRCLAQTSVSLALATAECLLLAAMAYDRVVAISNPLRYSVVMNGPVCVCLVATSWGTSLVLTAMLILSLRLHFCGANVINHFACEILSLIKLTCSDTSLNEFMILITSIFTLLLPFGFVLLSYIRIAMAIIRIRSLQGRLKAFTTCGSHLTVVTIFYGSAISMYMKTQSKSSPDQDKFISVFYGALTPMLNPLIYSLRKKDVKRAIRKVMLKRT
The essentials:
as §1

A further test concerns T8, O13J1.
T8 sequence (whole entry): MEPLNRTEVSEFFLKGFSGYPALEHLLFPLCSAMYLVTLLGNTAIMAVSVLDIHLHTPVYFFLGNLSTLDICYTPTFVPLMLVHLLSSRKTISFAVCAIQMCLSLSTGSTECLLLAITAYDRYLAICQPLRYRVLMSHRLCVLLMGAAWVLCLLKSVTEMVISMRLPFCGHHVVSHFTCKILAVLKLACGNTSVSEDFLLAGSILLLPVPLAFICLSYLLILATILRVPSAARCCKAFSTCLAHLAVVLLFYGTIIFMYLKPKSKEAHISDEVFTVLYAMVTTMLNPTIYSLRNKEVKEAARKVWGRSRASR
A digest of the protocol:
as §1

The subject of a further test is T9, O14A2 I133V.
T9 sequence (whole entry): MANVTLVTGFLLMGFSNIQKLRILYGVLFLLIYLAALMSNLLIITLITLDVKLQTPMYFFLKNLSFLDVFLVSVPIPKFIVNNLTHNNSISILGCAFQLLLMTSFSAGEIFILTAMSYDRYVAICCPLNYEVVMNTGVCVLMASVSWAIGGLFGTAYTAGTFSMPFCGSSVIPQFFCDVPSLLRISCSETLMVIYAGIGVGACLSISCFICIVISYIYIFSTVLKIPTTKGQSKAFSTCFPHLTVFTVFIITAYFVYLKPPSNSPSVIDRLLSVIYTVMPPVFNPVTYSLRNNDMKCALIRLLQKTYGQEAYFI
The essentials:
as §1

Another test concerns T10, O14CZ.
T10 sequence (whole entry): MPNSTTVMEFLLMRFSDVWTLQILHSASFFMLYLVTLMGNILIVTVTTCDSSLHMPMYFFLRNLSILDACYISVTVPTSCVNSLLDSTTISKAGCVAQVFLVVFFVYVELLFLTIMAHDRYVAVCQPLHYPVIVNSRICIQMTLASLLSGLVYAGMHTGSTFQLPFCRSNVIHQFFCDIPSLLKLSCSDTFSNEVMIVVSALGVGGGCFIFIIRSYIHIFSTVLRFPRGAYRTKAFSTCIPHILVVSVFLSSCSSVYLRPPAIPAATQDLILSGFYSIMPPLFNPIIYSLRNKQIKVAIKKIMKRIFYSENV
A digest of the protocol: as §1

The test system of another test is T11, O14I1 V36A D50N Y216C.
T11 sequence (whole entry): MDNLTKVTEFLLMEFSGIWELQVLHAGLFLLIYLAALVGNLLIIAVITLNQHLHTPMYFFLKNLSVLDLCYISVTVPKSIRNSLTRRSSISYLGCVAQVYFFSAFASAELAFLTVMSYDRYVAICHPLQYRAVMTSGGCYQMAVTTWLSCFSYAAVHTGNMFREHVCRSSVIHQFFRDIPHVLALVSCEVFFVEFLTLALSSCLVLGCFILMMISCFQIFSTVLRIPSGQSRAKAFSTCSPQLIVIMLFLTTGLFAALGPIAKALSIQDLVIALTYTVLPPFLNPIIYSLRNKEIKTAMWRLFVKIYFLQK
A digest of the protocol:
as §1

In another test the test system is T12, O14J1 N3Y.
T12 sequence (whole entry): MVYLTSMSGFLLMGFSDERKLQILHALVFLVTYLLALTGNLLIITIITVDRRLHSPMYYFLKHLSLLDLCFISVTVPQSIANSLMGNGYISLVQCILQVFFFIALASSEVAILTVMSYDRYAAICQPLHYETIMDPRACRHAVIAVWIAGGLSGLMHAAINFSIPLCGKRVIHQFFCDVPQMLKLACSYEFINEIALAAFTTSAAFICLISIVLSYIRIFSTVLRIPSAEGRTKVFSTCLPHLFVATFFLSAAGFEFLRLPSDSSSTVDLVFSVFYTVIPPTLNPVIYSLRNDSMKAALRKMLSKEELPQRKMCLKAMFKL
A digest of the protocol: as §1

The test system of the next test is T13, O14K1 D119Y.
T13 sequence (whole entry): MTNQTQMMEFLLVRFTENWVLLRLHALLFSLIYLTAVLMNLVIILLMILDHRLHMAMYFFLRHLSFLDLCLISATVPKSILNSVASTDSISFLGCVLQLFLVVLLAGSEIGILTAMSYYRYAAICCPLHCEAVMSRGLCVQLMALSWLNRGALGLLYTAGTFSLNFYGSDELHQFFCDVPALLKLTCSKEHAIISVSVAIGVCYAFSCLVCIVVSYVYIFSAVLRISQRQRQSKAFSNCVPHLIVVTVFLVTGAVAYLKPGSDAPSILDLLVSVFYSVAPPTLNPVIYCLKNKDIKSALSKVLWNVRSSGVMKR
The essentials: as §1

The subject of a further test is T14, O2A25.
T14 sequence (whole entry): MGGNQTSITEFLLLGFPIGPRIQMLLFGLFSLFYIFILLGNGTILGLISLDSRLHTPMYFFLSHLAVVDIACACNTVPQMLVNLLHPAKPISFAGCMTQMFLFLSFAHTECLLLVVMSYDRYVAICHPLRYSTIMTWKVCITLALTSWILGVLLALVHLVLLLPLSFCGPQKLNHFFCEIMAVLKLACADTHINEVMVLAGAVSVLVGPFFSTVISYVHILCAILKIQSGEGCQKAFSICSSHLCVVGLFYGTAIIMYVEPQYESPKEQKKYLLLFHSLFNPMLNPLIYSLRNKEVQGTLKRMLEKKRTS
A digest of the protocol: as §1

In a further test the test system is T15, O2AE1.
T15 sequence (whole entry): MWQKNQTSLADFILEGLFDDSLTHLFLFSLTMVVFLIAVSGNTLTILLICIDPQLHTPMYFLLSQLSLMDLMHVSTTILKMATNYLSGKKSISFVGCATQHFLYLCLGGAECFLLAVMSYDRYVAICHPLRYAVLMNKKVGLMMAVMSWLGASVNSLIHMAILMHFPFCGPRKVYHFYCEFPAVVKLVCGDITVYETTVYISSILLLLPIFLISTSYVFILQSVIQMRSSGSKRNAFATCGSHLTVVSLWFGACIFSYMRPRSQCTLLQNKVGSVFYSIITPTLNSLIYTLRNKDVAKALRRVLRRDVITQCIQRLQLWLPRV
The essentials:
as §1

A further test relates to T16, O2AK2 S99N.
T16 sequence (whole entry): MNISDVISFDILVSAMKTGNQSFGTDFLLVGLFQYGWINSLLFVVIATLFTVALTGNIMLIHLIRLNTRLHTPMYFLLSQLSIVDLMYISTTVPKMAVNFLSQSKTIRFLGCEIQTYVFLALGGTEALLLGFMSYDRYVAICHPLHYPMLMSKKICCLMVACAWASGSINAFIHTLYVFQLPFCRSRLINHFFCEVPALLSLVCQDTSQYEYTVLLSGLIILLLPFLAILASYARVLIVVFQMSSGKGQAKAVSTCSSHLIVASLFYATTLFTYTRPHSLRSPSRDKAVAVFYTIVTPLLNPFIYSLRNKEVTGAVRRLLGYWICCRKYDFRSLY
A digest of the protocol: as §1

The subject of test [1] is T17, O1440.
T17 sequence (whole entry): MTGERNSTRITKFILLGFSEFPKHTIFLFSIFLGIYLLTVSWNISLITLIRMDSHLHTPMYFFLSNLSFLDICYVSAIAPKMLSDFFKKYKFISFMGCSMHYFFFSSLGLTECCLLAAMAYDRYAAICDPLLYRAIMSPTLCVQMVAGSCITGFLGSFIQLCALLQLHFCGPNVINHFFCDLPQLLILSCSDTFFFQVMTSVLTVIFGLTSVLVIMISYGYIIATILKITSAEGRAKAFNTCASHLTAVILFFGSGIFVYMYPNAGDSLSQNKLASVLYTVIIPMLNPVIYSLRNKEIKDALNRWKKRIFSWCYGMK
The essentials:
as §1

For test [2], the system named is T18, O1440.
T18 sequence (whole entry): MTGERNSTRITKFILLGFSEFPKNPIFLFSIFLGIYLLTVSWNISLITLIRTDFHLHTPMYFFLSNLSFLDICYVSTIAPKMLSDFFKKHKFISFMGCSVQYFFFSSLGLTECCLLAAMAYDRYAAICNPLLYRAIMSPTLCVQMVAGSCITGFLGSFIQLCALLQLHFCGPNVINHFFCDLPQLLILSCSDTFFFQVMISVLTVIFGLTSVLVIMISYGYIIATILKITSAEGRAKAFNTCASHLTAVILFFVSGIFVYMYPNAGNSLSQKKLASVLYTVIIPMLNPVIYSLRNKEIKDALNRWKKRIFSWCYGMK
The essentials: as §1
This is another data set of the same source.

Numbering of substitutions follows the chain as printed.
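Note: active if original authors judged signal statistically different from baseline.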

In the case of `CCCCCCC=CCCC=O`, the “odorant receptor agonist call” value in the test with O13C8 A19D, in the test with O13C9 H17L V19G L23H, with O13C9 Q6H, in the test with O13F1 F18S, in the test on O13G1 K46I M146L and in the test on O13G1 was “inactive” in each case. The “odorant receptor agonist call” value in the test with O13H1 Y266S, in the test on O13J1, in the test with O14A2 I133V, in the test on O14CZ, in the test on O14I1 V36A D50N Y216C and in the test on O14J1 N3Y was “inactive” throughout. The “odorant receptor agonist call” value with O14K1 D119Y, with O2A25, with O2AE1 and with O2AK2 S99N was “inactive” throughout.
With `C1CCCCCCCCCCCCCC1`, the “odorant receptor agonist call” value with O1440 [1] and with O1440 [2] was “inactive” each time.
Regarding `CC(=O)c1c(C)c([N+](=O)[O-])c(C(C)(C)C)c([N+](=O)[O-])c1C`, the “odorant receptor agonist call” value in the test with O1440 [1] and in the test with O1440 [2] was “active” in each case.
As to `O=C1CCCC=CCCCCCCCCCC1`, the “odorant receptor agonist call” value with O1440 [1] and in the test on O1440 [2] was “active” each time.
Take `O=C1CCCCCCC=CCCCCCCC1`: the “odorant receptor agonist call” value in the test on O1440 [1] and in the test on O1440 [2] was “active” each time.
For `CC1CCCCCCCCCCCCC(=O)C1` (stereo not given), the “odorant receptor agonist call” value in the test with O1440 [1] and in the test on O1440 [2] was “active” each time.
`O=C1CCCCCC=CCCCCCCCCO1`: the “odorant receptor agonist call” value with O1440 [1] and in the test on O1440 [2] was “active” throughout.
`CC1C(C)(C)C2=C(C(=O)CCC2)C1(C)C` (stereo not given): the “odorant receptor agonist call” value in the test with O1440 [1] was “inactive”. Further, the “odorant receptor agonist call” value with O1440 [2] is “active”.

The values above are taken from the M2OR odorant receptor database.
